Assay results gathered from unrelated publications.
Each line is one published result; the experiments were not run side by side.
Read-out: cell growth or viability

Compound	cell line	assay	setting	IC50
Cc1nc(Nc2ncc(C(=O)Nc3c(C)cccc3Cl)s2)cc(N2CC[C@H](O)C2)n1	KARPAS-299	ATP luminescence	72 h	> 10 µM
CC(C)=CCc1ncc(/C=C2\NC(=O)[C@H](C(C)C)NC2=O)[nH]1	ASPC1	SRB		> 15 µM
CCCCC(=O)Nc1ccc(-c2ccc3ncn(CCC)c(=O)c3c2)c(F)n1	HCC827	CCK-8	72 h	0.82 µM
Cc1cccc([N+](=O)[O-])c1N=C1SCC(=O)N1c1nnc(-c2ccc(C(F)(F)F)cc2N=C2SCC(=O)N2c2c(C)cccc2[N+](=O)[O-])s1	WI-38	MTT		67.5 µM
CCCCn1cnc2ccc(-c3ccc(NC(=O)NCC)nc3)cc2c1=O	HCC827	CCK-8	72 h	> 10 µM
O=P1(C2CCCCC2)CCCCC1	HaCaT	MTT	72 h	> 100 µM
O=C1CS/C(=N\c2cc(C(F)(F)F)ccc2-c2nnc(N3C(=O)CS/C3=N\c3cccc(Cl)c3)s2)N1c1cccc(Cl)c1	WI-38	MTT		47.1 µM
CC1(P2(=O)CCCCC2)CCCCC1	HaCaT	MTT	72 h	> 100 µM
OCc1ccc(-c2nn(Cc3ccccn3)c3ccccc23)o1	HuCCT-1	ATP luminescence		> 46 µM
CN1CCC(NC2CCc3[nH]c4c(C(N)=O)ccc(-c5ccccc5Cl)c4c3C2)CC1 (centres unmarked)	HuCCT-1		96 h	0.00122 µM
COc1cc(C2C3=C(COC3=O)N(CCO)c3cc4c(cc32)CCC4)cc(OC)c1OC (centres unmarked)	E0771	ATP luminescence	48 h	0.039 µM
OCc1ccc(-c2nn(Cc3cccnc3)c3cccnc23)o1	HuCCT-1	ATP luminescence		> 46 µM
CCCCC(=O)Nc1ccc(-c2ccc3ncn(CCC)c(=O)c3c2)cn1	HCC827	CCK-8	72 h	0.037 µM
O=C1CSC(=Nc2cc([N+](=O)[O-])ccc2[N+](=O)[O-])N1c1nnc(-c2ccc(C(F)(F)F)cc2N=C2SCC(=O)N2c2cc([N+](=O)[O-])ccc2[N+](=O)[O-])s1	WI-38	MTT		89.2 µM
Cc1ccc(C(=O)Nc2ccc(-c3ccc4ncn(Cc5ccccc5)c(=O)c4c3)cn2)cc1	HCC827	CCK-8	72 h	> 10 µM
NCc1ccc(-c2nn(Cc3ccccn3)c3cccnc23)o1	HuCCT-1	ATP luminescence		> 46 µM
CCCCn1cnc2ccc(-c3ccc(NC(=O)C4CCC4)nc3)cc2c1=O	HCC827	CCK-8	72 h	6.31 µM
COc1cccc2c1C(=O)c1c(O)c3c(c(O)c1C2=O)C[C@@](O)(C(=O)CO)C[C@@H]3O[C@H]1C[C@H](N)[C@H](O)[C@H](C)O1	WI-38	MTT		52.6 µM
CCCCC(=O)Nc1ccc(-c2ccc3ncn(CC4CC4)c(=O)c3c2)cn1	HCC827	CCK-8	72 h	0.056 µM
NCc1ccc(-c2nn(Cc3ccccc3)c3ccccc23)o1	HuCCT-1	ATP luminescence		> 46 µM
